Bioassay records as filed in PubChem BioAssay.
PGC1a acetyl inh: modulators of PGC1a acetylation; AID 651687; inhibition, % at 15.6 µM; U2OS PGC1a acetylation, AlphaScreen anti-acetyl-lysine; with virally co-expressed GCN5 acetyltransferase; hit rate 0.17% among 350,000;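 active means every replicate shows inhibition of at least 40%; inconclusive means mean inhibition at least 40% but some replicate below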;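 further: 0% = neutral control wells and 100% = positive control wells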
FN deposit inh: fibronectin deposition inhibition; AH1F fibroblasts, Alexa488-fibronectin deposition fluorescence, overnight; inhibition, % at 12.6 µM; hit rate 0.086% among 350,000; AID 743247;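 active means mean inhibition across replicates of 30% or more, regardless of how many single replicates reach that level; inconclusive means mean under 30% yet at least half of replicates reach 30%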;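 further: positive control wells lacked labelled fibronectin entirely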
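material = AH1F fibroblast monolayer depositing Alexa488-labelled fibronectin into matrix | amount = 10000 AH1F cells/well | buffer or medium = DMEM plus 2% serum, read in PBS | incubation = 1 h cell adhesion before compound, then overnight fibronectin incubation | detection = fluorescence at 485 nm excitation, 525 nm emission | evaluation = percent inhibition as loss of matrix-bound fibronectin fluorescence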
PAX8 reporter: inhibitors of PAX8 transcriptional activity in RMG-I cells. AID 652154. inhibition, % at 12.6 µM. hit rate 1.2% among 360,000. RMG-I TPO-luciferase reporter, SteadyGlo, 24 h;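 active means mean replicate inhibition at least 60% with every replicate also reaching 60%; inconclusive means only one of the two criteria is met; inactive means mean below 60% and not all replicates reaching 60%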;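 further: luciferase light reporting Pax8 driven TPO promoter activity; plate controls were median of neutral control wells for no effect and mitoxantrone controls for full effect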
FGF22 binding: binders of recombinant human FGF22 by thermal shift | Q9HCT0 | SYPRO orange fluorescence; percent of sucrose octasulfate shift, DMSO zero | activity (Tm shift, normalised), % at 9.99 µM | hit rate 1.5% among 340,000;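 active means mean Tm shift, scaled 0 neutral to 100 positive control, at about 1.3% or above, every replicate too, limit read from the data; inconclusive means no clear call, values can overlap the other calls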
Target sequence (Q9HCT0 whole entry, looked up): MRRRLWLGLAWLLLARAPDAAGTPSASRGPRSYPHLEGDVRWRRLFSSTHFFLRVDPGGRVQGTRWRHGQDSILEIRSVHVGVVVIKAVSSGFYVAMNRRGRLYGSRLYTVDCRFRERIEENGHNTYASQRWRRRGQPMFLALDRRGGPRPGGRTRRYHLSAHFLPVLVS
EWS-Fli block: inhibitors of EWS/Fli oncoprotein transcriptional activity; A673 NR0B1-luciferase reporter, viability-normalised; inhibition, % at 12.6 µM; hit rate 0.67% among 350,000;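 active means mean inhibition of at least 50% after viability correction, with every replicate also passing that limit; inconclusive means mean reaches 50% but only one of two replicates passes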;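 further: firefly luciferase signal divided by Alamar Blue viability fluorescence both relative to DMSO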
Env fusion inh: inhibitors of HIV Env-mediated cell fusion. inhibition, % at 12.3 µM. AID 651610. HeLa-JRFL Env/CEM21 cell fusion, luciferase. hit rate 1.1% among 360,000;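 active means mean replicate inhibition score of at least 50 and every replicate individually at or above 50; inconclusive means only one of the two criteria met; inactive means mean below 50 and not all replicates reaching 50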;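 further: 0% = plate neutral controls and 100% = maraviroc near 300 nM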
* hit, by the source's call; ? = inconclusive; · = not tested or not shown; ! = a repeat was not active; [ ] = remark or other dose. Only some compounds are listed: those with a hit (about 3.1% of all), similar ones and a draw of the others.

SMILES | PGC1a acetyl inh | FN deposit inh | PAX8 reporter | FGF22 binding | EWS-Fli block | Env fusion inh
O=C(Nc1ccc2c(c1)[C@@H]1C[C@H](CC(=O)N3CCOCC3)O[C@@H](CO)[C@@H]1O2)NC1CCCC1 | 5 | 3 | 6 | · | -3 | ·
COc1cc(OC)c2c(-c3cccc(-c4ccc(OC(F)(F)F)cc4)c3)cc(=O)oc2c1 | -2 | -11 | -4 | 0 | -3 | 9
Cc1[nH][nH]c(=O)c1C=NCc1cccc(C(F)(F)F)c1 | · | 6 | 5 | 0 | -24 | 0
Cc1cc(-c2nnc(SCC(=O)c3ccc4c(c3)OCCO4)o2)no1 | -2 | 0 | 9 | 44* | 10 | 0
COc1ccc(S(=O)(=O)N(C)C[C@@H]2Oc3ccc(NC(=O)Nc4ccc(C(F)(F)F)cc4)cc3C(=O)N([C@H](C)CO)C[C@@H]2C)cc1 | 13 | -2 | · | 0 | 7 | 28[16.7 µM]
O=C(c1ccccc1)c1ccccc1N1C(=O)C=CC1=O | -33 | 58* | 53 | · | 2 | 5
Cc1cccc(NC(=O)C2CCN(S(=O)(=O)c3c(C)noc3/C=C/c3ccco3)CC2)n1 | · | 7 | 62* | · | · | 6
CN(C)CC(=O)N1CC2(C1)[C@@H](c1ccccc1)[C@@H](CO)N2C(=O)C1CCC1 | 1 | 1 | 6 | · | -7 | 10[16.7 µM]
C[C@@H]1CCCCO[C@H](CN(C)Cc2ccc(C(F)(F)F)cc2)[C@H](C)CN([C@H](C)CO)C(=O)c2cc(NC(=O)c3ccccc3)ccc2O1 | -8 | · | 99* | 0 | 20 | 90*[16.7 µM]
COc1ccccc1CCc1nnc(CCC(=O)N(C)Cc2ccncc2C)o1 | · | -5 | -7 | 0 | -1 | -5
Oc1ccc(/C=N/Nc2nc(-c3ccc(Cl)cc3)cc(C(F)(F)F)n2)cc1 | 64* | -1 | 6 | 0 | 6 | 24
O=S(=O)(c1ccccc1)c1nc(-c2cccc(Cl)c2)oc1N1CCOCC1 | · | -1 | -4 | 0 | 4 | ·
CCC1(c2ccccc2)NC(=O)N(CC(=O)Nc2cc(S(=O)(=O)N3CCCCCC3)ccc2OC)C1=O (stereo unspecified) | · | -1 | 24 | · | 13 | 12
COc1ccc(NC(=O)N(C)C[C@H]2Oc3ccc(NS(=O)(=O)c4ccccc4)cc3C(=O)N([C@H](C)CO)C[C@H]2C)cc1 | 3 | · | · | 0 | -4 | -4[16.7 µM]
C[C@H]1CN([C@@H](C)CO)C(=O)c2cccc(NC(=O)Nc3ccc(C(F)(F)F)cc3)c2O[C@@H]1CN(C)S(C)(=O)=O | 1 | 10 | -22 | -1 | -18 | ·
C[C@@H]1CN([C@@H](C)CO)C(=O)c2cc(NC(=O)Nc3ccc(C(F)(F)F)cc3)ccc2O[C@@H](C)CCCCO[C@@H]1CN(C)Cc1ccccc1 | -7 | -4 | 79* | 0 | -3 | 44[16.7 µM]
COc1cc(COCC(O)CN2CCN(Cc3ccccc3)CC2)cc(OC)c1OC (stereo unspecified) | · | 6 | 10 | 44* | -10 | 10
O=C(N[C@@H]1C=C[C@H](CC(=O)N2CCOCC2)O[C@@H]1CO)c1ccccn1 | 6 | -5 | -4 | -1 | 5 | -4[16.7 µM]
O=C(c1ccccc1)C(Nc1ccccn1)c1ccccc1 (stereo unspecified) | -2 | · | 12 | 44* | -13 | 12
CCn1c(=O)c(CCC(=O)N2CCN(c3ccccn3)CC2)c(C)c2c(C)nn(-c3cccc(C)c3)c21 | -2 | 5 | -3 | 0 | 11 | 58*
COc1ccc(S(=O)(=O)Nc2ccc3c(c2)C(=O)N([C@H](C)CO)C[C@H](C)[C@H](CN(C)S(=O)(=O)c2ccc(C)cc2)OCCCC[C@H](C)O3)cc1 | 1 | -8 | 72* | -1 | 9 | -11[16.7 µM]
C[C@@H]1CN([C@H](C)CO)C(=O)c2cc(NC(=O)Nc3ccc(C(F)(F)F)cc3)ccc2O[C@@H](C)CCCCO[C@H]1CN(C)S(=O)(=O)c1ccccc1 | -4 | -1 | 96* | 0 | 12 | 26[16.7 µM]
CCc1ccc(NC(=O)CSc2nc3ccccc3c(=O)n2CCCC(=O)NCCCN2CCOCC2)cc1 | -10 | -1 | 9 | 43* | 14 | 0
CCc1ccc(N2CC(C(=O)OCC(=O)NC3CC3)CC2=O)cc1 (stereo unspecified) | -3 | 2 | 4 | · | 0 | -500
CCNC(=O)C[C@H]1CC[C@@H](NC(=O)C2CC2)[C@@H](CO)O1 | 3 | 13 | -23 | 1 | -1 | 11[16.7 µM]
SMILES | PGC1a acetyl inh | FN deposit inh | PAX8 reporter | FGF22 binding | EWS-Fli block | Env fusion inh
COc1ccc2c3c([nH]c2c1)[C@H](CO)N(C(=O)Nc1ccc(F)cc1)CC31CN(CC2CCOCC2)C1 | · | · | · | 0 | 3 | -7[16.7 µM]
CCn1c(COc2ccc(C)cc2)nnc1SCC(=O)Nc1ccc(S(N)(=O)=O)cc1 | 0 | · | · | · | · | ·
Cc1ccc(C2=NNC(=Nc3ccc(F)cc3)SC2)cc1 | -15 | 3 | 12 | 0 | -53 | -21
Cc1cc(C)c(NC(=O)c2ccccc2C(=O)c2ccccc2)c(C)c1 | · | -6 | 14 | 43* | 1 | -8
C(=N\Nc1nc2ccccc2[nH]1)/c1ccc2ncccc2c1 | 49* | 8 | -32 | 0 | 40 | -99
CC(=O)N1[C@@H](CO)[C@@H](c2ccccc2)C12CN(C(=O)c1ccccc1)C2 | 8 | · | 10 | 0 | -6 | ·
CC1CCCN(C(=O)Cc2ccc(F)cc2)C1 (stereo unspecified) | 75* | 4 | -2 | · | · | -36
COc1ccc(CN(C)C[C@@H]2OCCCC[C@@H](C)Oc3ccc(NC(=O)Nc4ccc(C(F)(F)F)cc4)cc3C(=O)N([C@H](C)CO)C[C@@H]2C)cc1 | 15 | · | -6 | 0 | -8 | 3[16.7 µM]
CCNC(=O)[C@H]1[C@H](CO)[C@H]2Cn3c(ccc(C4=CCCC4)c3=O)[C@@H]1N2Cc1cccnc1 | · | · | -9 | 0 | -4 | ·
O=C(C[n+]1cccc(CNC(=O)c2ccc(OC(F)F)cc2)c1)Nc1ccccc1Cl | · | -2 | 10 | · | · | -50
C=C(C)[C@@H]1C2=CC(C(=O)OC)=C(C[C@H](C(=C)C)[C@H]3O[C@H]3C3=C[C@H]1OC3=O)O2 | 2 | · | · | 0 | 57* | ·
C[C@@H]1CCCCO[C@H](CN(C)Cc2ccc3c(c2)OCO3)[C@@H](C)CN([C@@H](C)CO)C(=O)c2cc(NC(=O)CCC(F)(F)F)ccc2O1 | -2 | · | -3 | 0 | 1 | -37[16.7 µM]
C[C@H]1CN([C@@H](C)CO)C(=O)c2cccc(NC(=O)CCCCCC(=O)Nc3ccccc3N)c2O[C@@H]1CN(C)Cc1ccc(Cl)c(Cl)c1 | -39 | -8 | 65* | -1 | · | ·
COCC#Cc1cnc2c(c1)C(=O)N([C@H](C)CO)C[C@@H](C)[C@@H](CN(C)C(=O)Nc1cc(F)ccc1F)O2 | 7 | -7 | -22 | 0 | 2 | ·
O=C(c1ccc(F)cc1)N1C[C@@H]2N[C@H](C1)C2c1ccc(-c2ccc(F)cc2)cc1 (stereo partly specified) | -4 | -3 | 84*! | · | 0 | ·
COc1ccc(NC(=O)Nc2ccc3c(c2)CC(=O)N([C@@H](C)CO)C[C@H](C)[C@@H](CN(C)S(=O)(=O)c2ccc(OC)cc2)O3)cc1 | 8 | · | -6 | 0 | -8 | 6[16.7 µM]
O=C(NCc1cn(-c2ccccc2)nc1-c1ccccc1)c1cccc([N+](=O)[O-])c1 | -24 | 4 | 4 | 43* | -10 | -10
COc1ccc(NC(=O)COc2ccc(-c3nn(C)c(=O)c4ccccc34)cc2)cc1 | -16 | 2 | 30 | 42 | 11 | 22
COc1ccc(NC(=O)CSc2ccccc2)cn1 | -4 | 21 | 23 | 43* | -27 | -12
COc1cc(/C=C/C(=O)O)ccc1O | 5 | · | · | -1 | -6 | ·
CCn1cc(CN2CCN(Cc3ccsc3)C(CCO)C2)cn1 (stereo unspecified) | · | 2 | 7 | 44* | 3 | -10
